Rows were chosen to be rich in hits. Some 12% of all compounds tested hit in one or more screens of this group.
L major viab: Leishmania major promastigote growth inhibition, primary screen; actives 9% (n = 200,000); Leishmania major promastigotes, resazurin fluorescence viability; inhibition, % at 10 µM;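 also: promastigotes grown with compound for 44 hours at 28 °C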
CHOP inh: inhibitors of CHOP promoter induction, primary screen, cell-based, unfolded protein response, luciferase reporter; actives 3.8% (n = 220,000); inhibition, % at 10 µM; CHO-K1 CHOP-promoter luciferase, tunicamycin-induced, 15-18 h;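 active = compounds that reduced the stress-induced luciferase reporter signal by more than about 70% of percent inhibition, limit read from the data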;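 also: 0% = tunicamycin plus vehicle and 100% = wells without tunicamycin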
PKD1 kinase inh: inhibitors of human PKD1 kinase, biochemical, fluorescence polarization | PKD1 kinase fluorescence polarization assay | inhibition, % (no concentration beside the values) | actives 0.056% (n = 200,000)
Wee1 stabilizer: Wee1 degradation inhibitors, primary screen, cell-based, HeLa, Wee1K328M-luciferase, luminescence; HeLa Luc-Wee1K328M stability; 100% = proteasome inhibitor MG132 effect; reporter increase, % at 5 µM; actives 1.2% (n = 220,000); AID 1321, 2008;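 active = activation above the mean of all tested compounds plus 3 SD, set per screening run, cut at about 8.8% in these data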;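 also: cells exposed to compound for 20 h before luminescence read; 0% = DMSO alone and 100% = MG132 at 30 µM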
Target sequence (P30291 whole entry K328M): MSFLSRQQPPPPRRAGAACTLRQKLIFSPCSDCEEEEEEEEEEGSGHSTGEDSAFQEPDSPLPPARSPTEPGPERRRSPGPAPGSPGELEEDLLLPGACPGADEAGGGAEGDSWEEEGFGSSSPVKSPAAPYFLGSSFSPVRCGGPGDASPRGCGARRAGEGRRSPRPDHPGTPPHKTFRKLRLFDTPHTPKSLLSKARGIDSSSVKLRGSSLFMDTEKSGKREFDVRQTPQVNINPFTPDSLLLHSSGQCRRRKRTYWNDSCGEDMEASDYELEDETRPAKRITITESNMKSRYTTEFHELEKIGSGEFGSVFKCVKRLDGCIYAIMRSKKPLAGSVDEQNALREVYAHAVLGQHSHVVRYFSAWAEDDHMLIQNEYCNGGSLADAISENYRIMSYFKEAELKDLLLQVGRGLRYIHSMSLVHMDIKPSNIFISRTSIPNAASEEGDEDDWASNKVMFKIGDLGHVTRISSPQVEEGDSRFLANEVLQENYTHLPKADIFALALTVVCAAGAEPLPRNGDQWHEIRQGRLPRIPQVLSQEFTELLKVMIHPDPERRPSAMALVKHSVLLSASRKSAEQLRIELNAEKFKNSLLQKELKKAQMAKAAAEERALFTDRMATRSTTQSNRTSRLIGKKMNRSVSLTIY
Rad51 HR inh: human RAD51 strand exchange inhibitors, primary screen, biochemical, fluorescence | DNA repair protein RAD51 homolog 1 (Homo sapiens), Q06609 | hRad51 DNA strand exchange, fluorescence dequenching | inhibition, % at 10 µM | actives 0.085% (n = 200,000);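 active = inhibition above 40% at the single screening dose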;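 also: 0% = DMSO control wells and 100% = blanks with heterologous ssDNA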
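Test system: preformed human Rad51 ssDNA filaments. Compound dosing: single dose, 10 µM final compound. Incubation: filaments 15 min 37 °C, then compound 30 min. Technique: FRET fluorescence dequenching, excitation 485 nm, emission 520 nm. Read-out basis: percent inhibition from fluorescence, normalised to plate control and blank means. Benchmarks: plate controls and plate blanks.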
Arbovirus inh: antivirals against arbovirus infection, primary screen, cell-based, full library, 10K replicate subset; arbovirus infection cell-based antiviral screen; inhibition, % at 10 µM; actives 0.37% (n = 200,000); in the data active = inhibition above about 30%
Numbers without * were called inactive; i = inactive; . = no result shown. Rule as the data show it, unless noted: active = inhibition above about 50%; inactive = the rest.

SMILES	L major viab	CHOP inh	PKD1 kinase inh	Wee1 stabilizer	Rad51 HR inh	Arbovirus inh
Cc1ccc(-n2ncc(C(=O)Nc3cc(Cl)cc(Cl)c3)c2C2CCNCC2)cc1C	100.6*	3.0	-4.0	3.8	-13.1	-28.5
O=C(CN(Cc1ccccc1F)C(=O)Cn1nnc(-c2cccs2)n1)NC1CCCCC1	16.2	0.3	17.4	-0.5	2.3	3.6
COc1cc(SC)ccc1C(=O)NCCOc1ccc(Cl)cc1	0.2	27.4	-6.4	-2.1	-4.2	-0.2
Cc1ccc2nc(-c3ccccc3)c(CN3CCSCC3)n2c1	62.6*	31.7	5.6	-3.6	6.9	10.4
O=C(Nc1cccc(S(=O)(=O)c2cccc(NC(=O)C3CC3)c2)c1)C1CC1	99.3*	-1.8	-5.2	1.7	6.3	3.3
CCCCN(CCCC)S(=O)(=O)c1ccc(C(=O)Nc2nnc(COC)o2)cc1	-6.8	31.6	-13.0	-2.2	7.1	-19.9
Cn1c(N)c(C(=O)COC(=O)COc2ccc3ccccc3c2)c(=O)n(C)c1=O	3.3	20.0	4.4	1.7	1.5	1.1
Cc1ccc(OCCOCCN2CCCCC2)c([N+](=O)[O-])c1	70.3*	30.6	-3.8	-1.4	.	-16.9
COc1cccc(/C=C/C(=O)c2ccc(NS(=O)(=O)c3ccc(C)cc3)cc2)c1	99.4*	15.5	1.0	0.7	-11.8	-1.9
O=C(c1ncc[nH]1)c1cccs1	.	-7.8	.	-0.9	2.1	.
CC1CCC(C(C)C)C(OC(=O)Cn2c(-c3ccc(F)cc3)[n+](C)c3ccccc32)C1 (stereo unspecified)	100.1*	11.1	1.9	-1.7	5.5	-45.3
Cc1cccc(Cn2ncc(Cl)c(Cl)c2=O)c1	62.1*	-99.4	-2.5	1.0	-15.2	-32.8
Cc1occc1C(=O)N/N=C/C1=C(N2CCOCC2)C(=C\c2ccc(Cl)cc2Cl)/CC1	92.9*	-1.9	-1.9	3.0	-18.5	-6.3
CC1CN(C(=O)Nc2ccc3snnc3c2)c2ccccc21 (stereo unspecified)	51.1*	44.3	-11.8	-2.6	1.1	-2.7
COc1ccc(C(=O)/C=C/c2ccc(C)cc2)c(OC(=O)c2ccc([N+](=O)[O-])cc2)c1	8.6	-11.0	-6.2	0.3	2.4	13.0
Cc1ccc2c(c1)c1ncnc(N3CCOCC3)c1n2C	1.9	.	4.9	-0.8	.	0.7
COc1cc(S(=O)(=O)N2CCOCC2)ccc1NC(=O)COC(=O)CC12CC3CC(CC(C3)C1)C2	99.8*	-12.4	2.8	3.1	2.9	-4.2
CCSc1nnc(NC(=O)c2ccccc2C)s1	-5.9	-35.0	10.9	-1.8	2.5	6.7
CC(C)Nc1ncnc2c1cnn2-c1ccc(Cl)cc1	24.6	74.7*	8.0	2.5	11.9	-2.6
COc1ccc(C2=NN(C(C#N)c3ccc(OC)cc3)C(c3ccccc3)C2)cc1 (stereo unspecified)	68.6*	-11.7	-19.1	-2.5	-1.6	-8.8
O=C(CN1CCN(c2ccc(O)cc2)CC1)Nc1ccc(SC(F)F)cc1	56.6*	61.5	0.1	0.0	3.8	-20.4
CNCCOc1ccccc1OC(C)C	-1.2	5.4	-0.7	-1.4	8.6	0.3
CCC(=O)Nc1ccc(C(=O)Cn2ncc(Cl)c(Cl)c2=O)cc1	.	-33.2	.	3.2	.	.
CCOC(=O)/C(C#N)=C/c1ccc(OCC(=O)Nc2ccc(C)c(C)c2)c(OC)c1	51.7*	39.9	3.4	-3.4	3.5	6.2
C=CCn1c(=NC(=O)CC)n(C)c2ccccc21	-7.0	1.9	0.8	-4.3	.	5.4
SMILES	L major viab	CHOP inh	PKD1 kinase inh	Wee1 stabilizer	Rad51 HR inh	Arbovirus inh
COc1cc2oc(=O)ccc2c(OC)c1CC(O)C(C)(C)O (stereo unspecified)	.	0.1	.	.	-7.0	.
CS(=O)(=O)c1cccc(NC(=O)C2CC2)c1	0.3	-1.7	-3.3	0.2	-4.0	2.2
Cc1ccnc(NC(=S)NC(=O)/C=C/c2ccc(Cl)cc2)c1	-7.2	-9.8	4.7	3.0	9.5	-17.7
C=CCn1c(=NC(=O)c2ccccc2[N+](=O)[O-])sc2cc(S(C)(=O)=O)ccc21	8.1	13.8	-4.4	3.0	2.3	-2.7
CC1(NCC(O)COc2cccc3[nH]ccc23)CCC(C(C)(C)NC(=O)CBr)CC1 (stereo unspecified)	.	-10.8	.	.	.	.
CCOC(=O)/C(=C/C=C1\Sc2ccccc2N1CC)C(C)=O	15.3	29.9	-14.7	0.3	i	-8.1

Bioassay records: PubChem BioAssay, several laboratories
